pIC50: −log10 of the molar value. Values after ≈ are worked out from the molar mass of the structure shown.
Key:
[1] = Aqueous solubility of the compound; assay type: physicochemical
Outline: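 Solubility measured in water, with each compound tested as amorphous material.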

[2] = Partition coefficient, log P of the compound; assay type: physicochemical; details: octanol/water
[3] = Half life in rat liver microsomes; assay type: ADME, microsome
Cytochrome P450 3A4 = Cytochrome P450 3A4 (Homo sapiens, UniProt P08684); experiment: (§1) Inhibition of recombinant CYP3A4 (unknown origin); assay type: ADME
Sequence of Cytochrome P450 3A4 (P08684 whole entry): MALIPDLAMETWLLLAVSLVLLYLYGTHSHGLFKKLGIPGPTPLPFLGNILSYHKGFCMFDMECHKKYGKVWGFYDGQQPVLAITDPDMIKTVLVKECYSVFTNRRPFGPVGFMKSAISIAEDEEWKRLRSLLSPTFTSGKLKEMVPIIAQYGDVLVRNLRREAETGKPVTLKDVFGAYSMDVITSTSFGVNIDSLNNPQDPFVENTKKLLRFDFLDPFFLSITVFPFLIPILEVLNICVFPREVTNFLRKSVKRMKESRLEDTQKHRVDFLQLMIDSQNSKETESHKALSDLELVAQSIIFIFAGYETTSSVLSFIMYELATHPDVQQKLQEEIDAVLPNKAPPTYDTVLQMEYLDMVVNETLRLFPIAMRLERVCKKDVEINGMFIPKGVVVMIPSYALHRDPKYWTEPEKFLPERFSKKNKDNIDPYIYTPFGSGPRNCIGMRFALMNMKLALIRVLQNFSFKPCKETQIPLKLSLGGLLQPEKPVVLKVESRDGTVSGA

Cytochrome P450 2D6 = Cytochrome P450 2D6 (Homo sapiens, UniProt P10635); experiment: Inhibition of CYP2D6 (unknown origin); assay type: ADME
Sequence of Cytochrome P450 2D6 (P10635 whole entry): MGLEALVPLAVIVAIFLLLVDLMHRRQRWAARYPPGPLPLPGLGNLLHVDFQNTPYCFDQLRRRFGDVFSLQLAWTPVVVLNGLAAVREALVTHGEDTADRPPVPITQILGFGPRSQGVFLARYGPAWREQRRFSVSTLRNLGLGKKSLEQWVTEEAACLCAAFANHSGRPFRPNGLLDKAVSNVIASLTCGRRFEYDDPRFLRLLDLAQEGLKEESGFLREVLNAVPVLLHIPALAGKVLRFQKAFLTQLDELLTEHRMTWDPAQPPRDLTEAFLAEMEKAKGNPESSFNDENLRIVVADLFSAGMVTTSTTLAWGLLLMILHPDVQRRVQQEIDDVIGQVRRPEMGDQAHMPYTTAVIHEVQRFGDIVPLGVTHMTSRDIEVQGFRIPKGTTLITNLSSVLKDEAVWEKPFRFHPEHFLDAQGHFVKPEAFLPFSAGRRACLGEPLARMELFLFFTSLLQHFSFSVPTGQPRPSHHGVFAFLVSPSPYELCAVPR

[4] = Half life in human liver microsomes; assay type: ADME, microsome
Cytochrome P450 2C9 = Cytochrome P450 2C9 (Homo sapiens, UniProt P11712); experiment: (§2) Inhibition of CYP2C9 (unknown origin); assay type: ADME
Sequence of Cytochrome P450 2C9 (P11712 whole entry): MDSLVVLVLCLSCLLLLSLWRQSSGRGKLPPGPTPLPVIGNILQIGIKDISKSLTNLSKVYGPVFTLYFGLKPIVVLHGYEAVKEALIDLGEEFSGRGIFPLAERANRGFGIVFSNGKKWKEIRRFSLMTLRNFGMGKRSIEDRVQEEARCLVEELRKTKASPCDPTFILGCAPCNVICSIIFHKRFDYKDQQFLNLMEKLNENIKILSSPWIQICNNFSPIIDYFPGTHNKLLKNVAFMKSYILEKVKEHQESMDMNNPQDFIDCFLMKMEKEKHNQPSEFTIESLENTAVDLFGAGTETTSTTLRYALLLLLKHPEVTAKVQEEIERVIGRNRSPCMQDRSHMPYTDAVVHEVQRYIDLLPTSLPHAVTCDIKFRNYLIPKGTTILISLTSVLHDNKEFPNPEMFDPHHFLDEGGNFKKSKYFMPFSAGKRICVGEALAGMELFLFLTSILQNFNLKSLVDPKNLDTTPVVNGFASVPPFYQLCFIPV

[5] = Half life in cynomolgus monkey liver microsomes; assay type: ADME, Macaca fascicularis, microsome
Cynomolgus monkey = experiment: Dose normalized AUC in iv dosed cynomolgus monkey; assay type: ADME, organism-based, Macaca fascicularis; details: in vivo
hERG = hERG (Homo sapiens, UniProt Q12809); experiment: Inhibition of human ERG at 10 uM by patch clamp assay relative to control
Sequence of hERG (Q12809 whole entry): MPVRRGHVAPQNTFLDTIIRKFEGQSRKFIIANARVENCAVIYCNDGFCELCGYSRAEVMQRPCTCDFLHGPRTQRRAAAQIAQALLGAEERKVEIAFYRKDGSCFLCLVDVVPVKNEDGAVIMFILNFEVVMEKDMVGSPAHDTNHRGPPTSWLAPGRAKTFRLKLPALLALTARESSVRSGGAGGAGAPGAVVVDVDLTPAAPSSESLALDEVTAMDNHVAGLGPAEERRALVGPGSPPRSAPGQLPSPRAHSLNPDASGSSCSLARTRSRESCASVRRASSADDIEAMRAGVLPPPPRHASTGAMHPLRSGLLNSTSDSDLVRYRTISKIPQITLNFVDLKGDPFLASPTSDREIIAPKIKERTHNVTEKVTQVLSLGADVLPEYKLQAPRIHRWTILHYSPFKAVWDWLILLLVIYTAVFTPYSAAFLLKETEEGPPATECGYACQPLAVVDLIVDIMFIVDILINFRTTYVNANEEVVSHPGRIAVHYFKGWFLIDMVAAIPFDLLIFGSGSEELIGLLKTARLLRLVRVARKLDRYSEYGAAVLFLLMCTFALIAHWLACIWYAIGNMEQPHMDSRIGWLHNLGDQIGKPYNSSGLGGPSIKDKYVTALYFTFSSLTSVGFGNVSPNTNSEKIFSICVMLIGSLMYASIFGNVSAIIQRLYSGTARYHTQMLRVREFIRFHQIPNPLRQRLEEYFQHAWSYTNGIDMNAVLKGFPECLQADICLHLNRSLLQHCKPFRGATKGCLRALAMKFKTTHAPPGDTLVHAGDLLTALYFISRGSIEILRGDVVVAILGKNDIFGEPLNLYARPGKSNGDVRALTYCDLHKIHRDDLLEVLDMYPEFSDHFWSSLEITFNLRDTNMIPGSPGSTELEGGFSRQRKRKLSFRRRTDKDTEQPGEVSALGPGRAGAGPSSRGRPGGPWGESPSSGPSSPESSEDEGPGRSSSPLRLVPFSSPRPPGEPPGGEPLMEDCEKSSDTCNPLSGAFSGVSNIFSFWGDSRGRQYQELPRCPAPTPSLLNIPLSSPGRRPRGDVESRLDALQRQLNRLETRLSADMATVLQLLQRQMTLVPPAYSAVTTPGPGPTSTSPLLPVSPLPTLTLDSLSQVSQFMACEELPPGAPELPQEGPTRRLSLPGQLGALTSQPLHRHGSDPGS

[6] = Mean residence time in iv dosed cynomolgus monkey; assay type: ADME, organism-based, Macaca fascicularis; details: in vivo
[7] = Clearance in iv dosed cynomolgus monkey; assay type: ADME, organism-based, Macaca fascicularis; details: in vivo
[8] = Volume of distribution at steady state in iv dosed cynomolgus monkey; assay type: ADME, organism-based, Macaca fascicularis; details: in vivo, read-out: Vdss
[9] = Mean residence time in po dosed cynomolgus monkey; assay type: ADME, organism-based, Macaca fascicularis; details: in vivo
[10] = Oral bioavailability in cynomolgus monkey; assay type: ADME, organism-based, Macaca fascicularis; details: in vivo
CYP3A4 = CYP3A4 (Homo sapiens, UniProt P08684); experiment: as §1; assay type: ADME; details: recombinant CYP3A4
Sequence of CYP3A4 (P08684 whole entry): as the sequence (P08684 whole entry) above

CYP2C9 = CYP2C9 (Homo sapiens, UniProt P11712); experiment: as §2; assay type: ADME
Sequence of CYP2C9 (P11712 whole entry): as the sequence (P11712 whole entry) above

[11] = Oral bioavailability in rat; assay type: ADME, organism-based; details: in vivo
[12] = Clearance in iv dosed rat; assay type: ADME, organism-based; details: in vivo
[13] = Mean residence time in iv dosed rat; assay type: ADME, organism-based; details: in vivo
[14] = target: Voltage-gated inwardly rectifying potassium channel KCNH2 (Homo sapiens, UniProt Q12809); experiment: Inhibition of human ERG
Sequence of Voltage-gated inwardly rectifying potassium channel KCNH2 (Q12809 whole entry): as the sequence (Q12809 whole entry) above

[15] = aqueous medium, read-out: solubility

| half-life [3] [min] | pIC50 (Cytochrome P450 3A4) | pIC50 (Cytochrome P450 2D6) | half-life [4] [min] | half-life [5] [min] | Compound | further results |
| --- | --- | --- | --- | --- | --- | --- |
| 53 | 5.46 | – | – | – | C[C@@H](c1ccc(Br)cc1)N1CC[C@](CC(C)(C)O)(c2ccc(F)cc2)OC1=O | – |
| 20.3 | – | – | – | – | C[C@@H](c1ccc(Br)cc1)N1CC[C@](CC(C)(C)C#N)(c2ccc(F)cc2)OC1=O | – |
| > 60 | – | – | – | – | C[C@@H](c1ccc(OC(F)(F)F)cc1)N1CC[C@](CCC(N)=O)(c2ccc(F)cc2)OC1=O | – |
| 7.1 | – | – | – | – | Cc1ccc([C@H](C)N2CC[C@](CCC(N)=O)(c3ccc(F)cc3)OC2=O)cc1 | – |
| 50.6 | < 4.52 | – | > 90 | – | C[C@@H](c1ccc(OC(F)F)cc1)N1CC[C@](CCC(N)=O)(c2ccccc2)OC1=O | bioavailability [11]: 51%; clearance [12]: 91 mL/min/kg; MRT [13]: 33 min; solubility [1, 15]: 1500 µg/mL (≈ 3580 µM) |
| > 60 | 5.18 | – | – | – | C[C@@H](c1ccc(OC(F)F)cc1)N1CC[C@](CC(C)(C)O)(c2ccc(F)cc2)OC1=O | – |
| 11.4 | – | – | – | – | C[C@@H](c1ccc(Br)cc1)N1CC[C@](CCCNS(C)(=O)=O)(c2ccc(F)cc2)OC1=O | – |
| 36.1 | < 4.52 | – | > 90 | – | C[C@@H](c1ccc(Br)cc1)N1CC[C@](CCC(N)=O)(c2ccc(F)cc2)OC1=O | bioavailability [11]: 42%; clearance [12]: 49 mL/min/kg; MRT [13]: 72 min; solubility [1, 15]: 300 µg/mL (≈ 668 µM); pIC50 [14]: 5.20 |
| 9 | – | – | – | – | COc1ccc([C@H](C)N2CC[C@](CCC(N)=O)(c3ccc(F)cc3)OC2=O)cc1 | – |
| > 60 | 4.57 | – | > 90 | – | C[C@@H](c1ccc(OC(F)F)cc1)N1CC[C@](CCC(N)=O)(c2ccc(F)cc2)OC1=O | bioavailability [11]: 77%; clearance [12]: 67 mL/min/kg; MRT [13]: 50.4 min; solubility [1, 15]: 460 µg/mL (≈ 1050 µM); pIC50 [14]: 5.28 |
| 25 | < 4.52 | – | – | – | C[C@@H](c1ccc(Br)cc1)N1CC[C@](CCO)(c2ccc(F)cc2)OC1=O | – |

Further lines, the compound ahead of its results:

| Compound | half-life [3] [min] | pIC50 (Cytochrome P450 3A4) | pIC50 (Cytochrome P450 2D6) | half-life [4] [min] | half-life [5] [min] | further results |
| --- | --- | --- | --- | --- | --- | --- |
| C[C@@H](c1ccc(-c2ccc(F)cc2F)cc1)N1CC[C@](CCO)(c2ccc(F)cc2)OC1=O | – | – | – | – | – | solubility ([1]; buffer, BLD = below limit of detection): Bld; logP [2]: 4.2 |
| C[C@@H](c1ccc(-c2ccc3ncnn3c2)cc1)N1CC[C@](CC(C)(C)O)(c2ccccc2)OC1=O | > 90 | 5.00 | < 4.30 | > 90 | > 45 | pIC50 (Cytochrome P450 2C9): < 4.30 |
| C[C@@H](c1ccc(-c2ccc(=O)n(C)c2)cc1)N1CC[C@](CCCO)(c2ccccc2)OC1=O | – | 4.98 | – | – | – | – |
| C[C@@H](c1ccc(-c2ccc(=O)n(C)c2)cc1)N1CC[C@](CC(C)(C)O)(c2ccccc2)OC1=O | > 90 | – | < 4.30 | > 90 | > 90 | AUC/dose (Cynomolgus monkey): 1770 nM·h; inhibition at 10 µM (hERG): < 10%; MRT [6]: 162 min; clearance [7]: 11 mL/min/kg; Vd [8]: 1.7 L/kg; MRT [9]: 288 min; bioavailability [10]: 39% |
| C[C@@H](c1ccc(-c2ccccn2)cc1)N1CC[C@](CCCO)(c2ccccc2)OC1=O | – | 4.64 | – | – | – | – |
| C[C@@H](c1ccc(-c2ccc(=O)n(C)n2)cc1)N1CC[C@](CC(C)(C)O)(c2ccccc2)OC1=O | > 90 | < 4.30 | < 4.30 | > 90 | > 45 | pIC50 (Cytochrome P450 2C9): < 4.30; inhibition at 10 µM (hERG): 50% |
| Cc1cnc(-c2ccc([C@H](C)N3CC[C@](CC(C)(C)O)(c4ccccc4)OC3=O)cc2)cn1 | 16 | < 4.30 | < 4.30 | > 90 | 38 | pIC50 (Cytochrome P450 2C9): 4.48 |
| COc1ccc(-c2ccc([C@H](C)N3CC[C@](CCCO)(c4ccccc4)OC3=O)cc2)cn1 | – | < 4.52 | – | – | – | – |
| COc1ccc(-c2ccc([C@H](C)N3CC[C@](CC(C)(C)O)(c4ccccc4)OC3=O)cc2)cn1 | – | – | < 4.30 | – | – | – |
| C[C@@H](c1ccc(-c2cccnc2)cc1)N1CC[C@](CCCO)(c2ccccc2)OC1=O | – | 5.68 | – | – | – | – |
| Cc1cc(-c2ccc([C@H](C)N3CC[C@](CC(C)(C)O)(c4ccccc4)OC3=O)cc2)cc(C)n1 | > 45 | – | < 4.30 | > 45 | 38 | pIC50 (CYP3A4): < 4.30 |
| Cc1ccc(-c2ccc([C@H](C)N3CC[C@](CC(C)(C)O)(c4ccccc4)OC3=O)cc2)nn1 | > 45 | – | < 4.30 | > 90 | > 45 | AUC/dose (Cynomolgus monkey): 3330 nM·h; pIC50 (CYP3A4): < 4.30; pIC50 (CYP2C9): < 4.30; inhibition at 10 µM (hERG): < 10%; MRT [6]: 288 min; clearance [7]: 5.2 mL/min/kg; Vd [8]: 1.5 L/kg; MRT [9]: 318 min; bioavailability [10]: 70% |
| Cc1cc(-c2ccc([C@H](C)N3CC[C@](CCCO)(c4ccccc4)OC3=O)cc2)cc(C)n1 | 13 | < 4.52 | – | – | – | – |
| C[C@@H](c1ccc(-c2cncc(F)c2)cc1)N1CC[C@](CCCO)(c2ccccc2)OC1=O | – | 4.96 | – | – | – | – |
| C[C@@H](c1ccc(-c2ccc(C(N)=O)cn2)cc1)N1CC[C@](CC(C)(C)O)(c2ccccc2)OC1=O | > 45 | – | < 4.30 | > 90 | > 45 | bioavailability [11]: 15%; pIC50 (CYP3A4): < 4.30; pIC50 (CYP2C9): < 4.30 |
| C[C@@H](c1ccc(-c2ccc(C#N)cn2)cc1)N1CC[C@](CC(C)(C)O)(c2ccccc2)OC1=O | > 90 | – | < 4.30 | > 90 | > 90 | – |
| C[C@@H](c1ccc(-c2ccc(F)cn2)cc1)N1CC[C@](CC(C)(C)O)(c2ccccc2)OC1=O | > 45 | – | < 4.30 | > 45 | > 45 | – |
| C[C@@H](c1ccc(-c2ccncc2)cc1)N1CC[C@](CCCO)(c2ccccc2)OC1=O | – | 5.74 | – | – | – | – |
| C[C@@H](c1ccc(OC(F)F)cc1)N1CC[C@](CC(C)(C)O)(c2ccccc2)OC1=O | > 60 | 5.00 | – | > 90 | – | bioavailability [11]: 57%; clearance [12]: 23 mL/min/kg; MRT [13]: 50.4 min; solubility [1, 15]: 260 µg/mL (≈ 620 µM) |
| Cc1ncc(-c2ccc([C@H](C)N3CC[C@](CC(C)(C)O)(c4ccccc4)OC3=O)cc2)cn1 | > 90 | – | < 4.30 | > 90 | > 90 | AUC/dose (Cynomolgus monkey): 2070 nM·h; pIC50 (CYP3A4): < 4.30; pIC50 (CYP2C9): < 4.30; inhibition at 10 µM (hERG): 12%; MRT [6]: 210 min; clearance [7]: 8.1 mL/min/kg; Vd [8]: 1.7 L/kg; MRT [9]: 288 min; bioavailability [10]: 96% |
